Data on 23 compounds can be found in ChEMBL document CHEMBL1641390, “Structure and cytotoxicity of diterpenoids from Isodon eriocalyx” (J Nat Prod, 2010).

The term pIC50 denotes −log10 of the IC50, conventionally taken in molar units. A lower pIC50 goes with a high IC50.

Type in all cases: functional, cell-based
The subject of one test is HT-29. Briefly: Cytotoxicity against human HT-29 cells after 72 hrs by sulforhodamine B assay. Conditions: HT-29, 72 h. The essentials: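 Cells plated 24 h, then exposed to five concentrations in duplicate for 72 h at 37 °C, 5% CO2. Saline vehicle control. TCA-fixed, SRB-stained, dye solubilized in 10 mM Tris, A510 read. Inhibition relative to control, expressed as IC50.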
In general terms: The SRB assay estimates cell density from bound dye.

For another test, the system named is Bel-7402. Kind of test: Cytotoxicity against human Bel7402 cells after 72 hrs by sulforhodamine B assay. As to conditions: Bel-7402, 72 h. Put shortly:
(§1)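 HT-29 and SK-OV-3 (ATCC) grown in McCoy's 5a, BEL-7402 (Shanghai Cell Bank) in RPMI 1640, all with 10% FBS. Cells plated 24 h, then exposed to five concentrations in duplicate for 72 h at 37 °C, 5% CO2. Saline vehicle control. TCA-fixed, SRB-stained, dye solubilized in 10 mM Tris, A510 read. Inhibition relative to control, expressed as IC50.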

A further test deals with SK-OV-3. Kind of test: Cytotoxicity against human SKOV3 cells after 72 hrs by sulforhodamine B assay. As to conditions: SK-OV-3, 72 h. The essentials: as §1

pIC50: −log10 of the molar value. Some results are limits rather than exact numbers.

As to `C=C(C=O)[C@@H]1CC[C@@H]2[C@@H](C1)C(=O)[C@@H](O)[C@@H]1[C@](C)(COC(C)=O)[C@@H](OC(C)=O)C[C@H](O)[C@@]21C`, the pIC50 in the test on HT-29 was less than 5.00; in the test with Bel-7402, less than 5.00; in the test with SK-OV-3 it was 5.29.

Regarding `C=C(C=O)[C@@H]1CC[C@@H]2[C@@H](C1)C(=O)[C@@H](O)[C@@H]1C(C)(C)[C@H](O)CC[C@@]21C`, the negative-log IC50 (pIC50) in the test with HT-29 was 5.09; with Bel-7402 it was less than 5.00; with SK-OV-3 it was 5.14.

Take `C=C(C=O)[C@@H]1CC[C@@H]2[C@@H](C1)C(=O)[C@@H](O)[C@@H]1[C@](C)(COC(C)=O)[C@@H](OC(C)=O)CC[C@]12C`: the pIC50 in the test on HT-29, with Bel-7402 and with SK-OV-3 was less than 5.00 throughout.

Regarding `C=C1C(=O)[C@@]23C[C@H]1C[C@H]1OC(O)[C@@H]4[C@](C)(COC(C)=O)[C@H](OC(C)=O)C[C@@H](OC2=O)[C@@]4(CO)[C@H]13` (stereo partly drawn), the pIC50 in the test on HT-29, in the test with Bel-7402 and with SK-OV-3 was less than 5.00 throughout.

Take `COc1cccc2c1C(=O)c1c(O)c3c(c(O)c1C2=O)C[C@@](O)(C(=O)CO)C[C@@H]3O[C@H]1C[C@H](N)[C@H](O)[C@H](C)O1` [DOXORUBICIN]: the pIC50 in the test with Bel-7402 was 7.17; in the test on SK-OV-3, 6.77.

As to `C=C1C(=O)[C@]23C[C@H]1CC[C@H]2[C@@]12CO[C@@]3(O)[C@@H](O)[C@@H]1C(C)(C)CC[C@@H]2OC(C)=O` [EFFUSANIN B], the values for the pIC50 in the test with HT-29, in the test with Bel-7402 and in the test with SK-OV-3 were 5.39, 5.14 and 5.68, respectively.

In the case of `C=C1C(=O)[C@]23C[C@H]1CC[C@H]2[C@@]12CO[C@]3(O)[C@@H](O)[C@@H]1[C@](C)(COC(C)=O)CC[C@@H]2OC(C)=O` [EFFUSANIN D], the pIC50 was 5.23 with HT-29, less than 5.00 in the test on Bel-7402 and 5.04 in the test on SK-OV-3.

With `C=C(C=O)[C@@H]1CCC2=C(C1)C(=O)[C@@H](O)[C@@H]1C(C)(C)[C@H](O)CC[C@@]21C` [ERIOCASIN B], the negative-log IC50 (pIC50) with HT-29, in the test on Bel-7402 and in the test on SK-OV-3 was less than 5.00 in each case.

As to `C=C(C=O)[C@@H]1CC[C@@H]2[C@@H](C1)C(=O)[C@@H](O)[C@@H]1[C@](C)(COC(C)=O)[C@@H](O)CC[C@]12C` [ERIOCASIN C], the negative logarithm of the IC50 (pIC50) in the test on HT-29, with Bel-7402 and in the test on SK-OV-3 was less than 5.00 throughout.

Consider `C=C(C=O)[C@@H]1CC[C@@H]2[C@@H](C1)C(=O)[C@@H](O)[C@@H]1[C@](C)(COC(C)=O)CC[C@H](O)[C@@]21C` [ERIOCASIN D], for which the figures for the negative-log IC50 (pIC50) with HT-29, in the test on Bel-7402 and in the test with SK-OV-3 were less than 5.00, less than 5.00 and 5.24, respectively.

`C=C(CO)[C@@H]1C[C@@H](OC(C)=O)[C@@H]2[C@@H](C1)C(=O)[C@@H](O)[C@@H]1C(C)(C)CCC[C@@]21C` [ERIOCASIN E]: the pIC50 in the test on HT-29, in the test with Bel-7402 and with SK-OV-3 was less than 5.00 each time.

As for `C=C1[C@H]2C[C@@H](O)C3(C(=O)C[C@@H]4[C@](C)(COC(C)=O)CCC[C@@]4(C)[C@@H]3C2)[C@@H]1O` [ERIOCATISIN A], the negative logarithm of the IC50 (pIC50) in the test on HT-29, with Bel-7402 and with SK-OV-3 was less than 5.00 throughout.

With `C=C1C(=O)[C@@]23[C@H](O)C[C@@H]4C(C)(C)CC[C@H](O)[C@@]4(COC(C)=O)[C@@H]2CC[C@@H]1[C@H]3O` [HENRYIN], the pIC50 is 5.22 in the test on HT-29, less than 5.00 with Bel-7402 and 5.23 in the test with SK-OV-3.

Regarding `C=C1C(=O)[C@@]23[C@@H]4C[C@@H]5C(C)(C)CC[C@H](O)[C@@]5(C(OC)O4)[C@@H]2CC[C@@H]1[C@H]3O` (stereo partly drawn) [KAMEBACETAL A], the pIC50 with HT-29 is 5.01; in the test on Bel-7402, less than 5.00; with SK-OV-3, 5.33.

On to `C=C1C(=O)[C@]23C[C@H]1CC[C@H]2[C@]12CCC[C@@](C)(COC(C)=O)[C@H]1[C@H](O)[C@]3(O)OC2` [LONGIKAURIN C], for which the figures for the negative logarithm of the IC50 (pIC50) with HT-29, in the test on Bel-7402 and with SK-OV-3 were 5.68, 5.54 and 5.48, respectively.

As for `C=C1C(=O)[C@]23C[C@H]1CC[C@H]2[C@]12CC[C@H](OC(C)=O)[C@@](C)(COC(C)=O)[C@H]1[C@H](O)[C@]3(O)OC2` [MAOECRYSTAL J], the values for the pIC50 with HT-29, with Bel-7402 and with SK-OV-3 were 5.38, less than 5.00 and 5.01, respectively.

`CC(=O)OC[C@]1(C)C(OC(C)=O)CC[C@]23CO[C@@](O)(C[C@@H]21)[C@]12C(=O)C4(CCC45C(=O)[C@]46[C@H](O)[C@H]5CC[C@H]4[C@]45CCC(OC(C)=O)[C@@](C)(COC(C)=O)[C@H]4C[C@]6(O)OC5)[C@H](CC[C@@H]31)[C@H]2O` (stereo partly drawn) [MAOECRYSTAL M]: the results for the pIC50 in the test with HT-29, with Bel-7402 and in the test on SK-OV-3 were less than 5.00, 5.22 and 5.15, respectively.

For the compound `C=C1C(=O)[C@]23C[C@H]1CC[C@H]2[C@@]12CO[C@@]3(O)[C@@H](OC(C)=O)[C@@H]1[C@@](C)(COC(C)=O)CC[C@H]2OC(C)=O` [MAOECRYSTAL R], the values for the pIC50 in the test on HT-29, in the test on Bel-7402 and in the test with SK-OV-3 were 5.62, 5.40 and 5.52, respectively.

As to `C=C1C(=O)[C@@]23C[C@H]1C[C@H]1O[C@H](O)[C@@H]4[C@](C)(COC(C)=O)CC[C@@H](OC2=O)[C@@]4(CO)[C@H]13` [MAOESIN A], the negative-log IC50 (pIC50) in the test with HT-29, with Bel-7402 and in the test with SK-OV-3 was less than 5.00 in each case.

As for `C=C1C(=O)[C@]23C[C@H]1C[C@@H](O)[C@H]2[C@]12CC[C@H](OC(C)=O)[C@@](C)(COC(C)=O)[C@H]1[C@H](O)[C@]3(O)OC2` [MAOESIN C], the pIC50 in the test with HT-29, in the test on Bel-7402 and in the test on SK-OV-3 was less than 5.00 each time.

Consider `C=C1C(=O)[C@]23C[C@H]1C=C[C@H]2[C@]12CC[C@H](OC(C)=O)[C@@](C)(COC(C)=O)[C@H]1[C@H](O)[C@]3(O)OC2` [MAOESIN D], for which the negative logarithm of the IC50 (pIC50) in the test on HT-29 was 5.14; in the test on Bel-7402, less than 5.00; with SK-OV-3, less than 5.00.

With `C=C1C(O)[C@]23C[C@H]1CC[C@H]2[C@@]1(C)[C@H]([C@H](OC(C)=O)C3=O)[C@](C)(COC(C)=O)CC[C@@H]1O` (stereo partly drawn) [MAOESIN E], the pIC50 in the test on HT-29, in the test with Bel-7402 and with SK-OV-3 was less than 5.00 throughout.

Take `C=C1C(OC(C)=O)[C@]23C[C@H]1CC[C@H]2[C@@]1(CC[C@H](OC(C)=O)[C@@](C)(COC(C)=O)[C@H]1C=O)COC3=O` (stereo partly drawn) [MAOESIN F]: the negative-log IC50 (pIC50) in the test on HT-29, with Bel-7402 and in the test on SK-OV-3 was less than 5.00 each time.
